Measured values taken from ChEMBL document CHEMBL4706728, “Discovery of a Highly Selective and Potent TRPC3 Inhibitor with High Metabolic Stability and Low Toxicity” (ACS Med Chem Lett, 2021).
Blank lines part the entries; values can stand above or below the compound they belong to. The source made the active and inactive calls. No cut-off for these calls is given here.

Experiments:
[1] = target: T1, Short transient receptor potential channel 3 (Homo sapiens) (UniProt Q13507); assay: Inhibition of human TRPC3 expressed in HEK293 cells assessed as inhibition of GSK170-induced current at 10 uM in absence of extracellular calcium by whole cell patch-clamp method relative to control; type: cell-based
T1 sequence (whole entry): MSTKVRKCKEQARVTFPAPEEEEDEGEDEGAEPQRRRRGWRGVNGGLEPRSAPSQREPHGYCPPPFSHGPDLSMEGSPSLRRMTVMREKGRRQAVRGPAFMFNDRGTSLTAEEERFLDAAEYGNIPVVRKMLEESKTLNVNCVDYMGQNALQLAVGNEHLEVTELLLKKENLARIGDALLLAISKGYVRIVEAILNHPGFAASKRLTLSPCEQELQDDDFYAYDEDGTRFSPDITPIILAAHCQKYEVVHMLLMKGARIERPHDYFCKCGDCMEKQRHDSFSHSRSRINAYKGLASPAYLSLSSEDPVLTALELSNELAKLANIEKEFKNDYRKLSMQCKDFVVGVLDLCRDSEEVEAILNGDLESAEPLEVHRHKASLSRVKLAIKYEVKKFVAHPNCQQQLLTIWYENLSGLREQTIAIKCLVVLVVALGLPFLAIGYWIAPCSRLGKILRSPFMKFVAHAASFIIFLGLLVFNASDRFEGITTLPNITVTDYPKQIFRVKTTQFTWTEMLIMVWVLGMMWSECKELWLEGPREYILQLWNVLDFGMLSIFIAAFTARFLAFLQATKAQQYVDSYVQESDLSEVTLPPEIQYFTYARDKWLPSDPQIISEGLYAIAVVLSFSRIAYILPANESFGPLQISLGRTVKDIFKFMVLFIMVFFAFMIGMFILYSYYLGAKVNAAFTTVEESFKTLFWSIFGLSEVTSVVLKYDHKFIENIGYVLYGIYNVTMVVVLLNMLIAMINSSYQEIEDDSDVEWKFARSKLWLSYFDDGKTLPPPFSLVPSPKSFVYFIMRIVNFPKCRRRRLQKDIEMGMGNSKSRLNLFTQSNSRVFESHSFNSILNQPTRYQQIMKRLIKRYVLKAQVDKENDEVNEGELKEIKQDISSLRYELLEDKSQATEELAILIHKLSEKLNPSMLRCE
How it was run: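 Human TRPC3 transiently expressed in HEK293 cells; whole-cell patch clamp with Ca2+-free solutions. Channel activated by GSK1702934A, then test compound at 10 μM perfused with the agonist. Inhibition expressed as percentage of the agonist-evoked current; mean ± SD, n cells per compound.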

[2] = Toxicity in NSG/ICR mouse assessed as mortality at 200 mg/kg, ip administered once daily for 5 days measured within 48 hrs; type: organism-based; conditions: in vivo, dose 200 mg/kg/day
How it was run: (§1)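 Mice (n = 5 per group) dosed at 200 mg/kg by intraperitoneal injection once daily for 5 consecutive days. Survival monitored. Body weight expressed as mean percent change ± SD relative to weight at the start of treatment (day 0), with 15% weight loss as the reference line.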

[3] = target: T2, Short transient receptor potential channel 3 (Homo sapiens, UniProt Q13507); assay: Inhibition of human TRPC3 expressed in HEK293 cells assessed as inhibition of GSK170-induced current in absence of extracellular calcium by whole cell patch-clamp method; type: cell-based
T2 sequence (Q13507 whole entry): T1 sequence (whole entry)
How it was run: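 Whole-cell patch clamp of hTRPC3 in transfected HEK293 cells, Ca2+-free solutions, currents activated by 1 μM GSK1702934A. Inhibitor at a range of concentrations perfused with agonist. Each concentration tested on independent cells and normalized to that cell's maximum current to avoid tachyphylaxis. Dose–response fitted for IC50; mean ± SD.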

[4] = target: T2, Short transient receptor potential channel 3; assay: Inhibition of human TRPC3 expressed in HEK293 cells assessed as inhibition of GSK170-induced current in presence of 2 mM extracellular calcium by whole cell patch-clamp method; type: cell-based
How it was run: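 hTRPC3 in HEK293 cells, whole-cell patch clamp with 2 mM extracellular Ca2+. Currents elicited by 1 μM GSK1702934A and challenged with a range of inhibitor concentrations by perfusion. Each concentration tested on separate cells and normalized to the cell's maximum amplitude. Dose–response curve built from the data; mean ± SD.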

[5] = target: T1, Short transient receptor potential channel 3 (Homo sapiens); assay: Inhibition of human TRPC3 expressed in HEK293 cells assessed as inhibition of OAG-induced current at 0.001 to 10 uM by whole cell patch-clamp method; type: cell-based; conditions: dose 0.001-10 µM
How it was run: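 Whole-cell recordings of hTRPC3 expressed in HEK293 cells, channel activated by 1-oleoyl-2-acetyl-sn-glycerol (membrane-permeable diacylglycerol analogue) instead of GSK1702934A. Inhibitor at a range of concentrations co-perfused with agonist to build a dose–response profile.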

ORAI1/STIM1 = ORAI1/STIM1 (Homo sapiens, UniProt Q96D31+Q13586); assay: Inhibition of STIM/Orai1 (unknown origin) expressed in HEK293 cells assessed as reduction in thapsigargin-induced Ca2+ influx at 10 uM in presence of Ca2+ by whole cell patch clamp method; type: cell-based; conditions: hek293, 10 µM
[6] = Metabolic stability in human liver microsomes assessed as half life at […] measured up to 240 mins in presence of NADPH regeneration system by LC-MS analysis; type: ADME, Microsome
[7] = Metabolic stability in mouse liver microsomes assessed as half life at […] measured up to 240 mins in presence of NADPH regeneration system by LC-MS analysis; type: ADME, Microsome
[8] = Metabolic stability in rat liver microsomes assessed as half life at […] measured up to 240 mins in presence of NADPH regeneration system by LC-MS analysis; type: ADME, Microsome
[9] = Toxicity in NSG/ICR mouse assessed as body weight loss at 200 mg/kg, ip administered once daily for 5 days; type: organism-based; conditions: in vivo, 120 h, dose 200 mg/kg/day, time 5 day; how it was run: as §1
Hippocampal neurone = assay: Neuroprotective activity in Sprague-Dawley rat primary hippocampal neurons assessed as reduction in Abeta-induced dendrites damage at 0.25 to 1 uM incubated for 16 hrs by MAP2 staining based assay; type: functional, tissue-based; conditions: dose 0.25-1 µM
How it was run: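 Primary hippocampal neurons from E17 rat embryos, used at 14 DIV. Treated for 16 h with naturally secreted Aβ-containing 7PA2 conditioned medium (CHO medium as control), alone or with test compound at several concentrations. Neurons then immunostained for MAP2 with DAPI, and dendritic length quantified.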

[10] = target: T3, Short transient receptor potential channel 3 (Mus musculus, UniProt Q9QZC1); assay: Inhibition of mouse TRPC3 expressed in HEK293 cells assessed as inhibition of Ca2+ influx by whole cell patch-clamp method; type: cell-based
T3 sequence (Q9QZC1 whole entry): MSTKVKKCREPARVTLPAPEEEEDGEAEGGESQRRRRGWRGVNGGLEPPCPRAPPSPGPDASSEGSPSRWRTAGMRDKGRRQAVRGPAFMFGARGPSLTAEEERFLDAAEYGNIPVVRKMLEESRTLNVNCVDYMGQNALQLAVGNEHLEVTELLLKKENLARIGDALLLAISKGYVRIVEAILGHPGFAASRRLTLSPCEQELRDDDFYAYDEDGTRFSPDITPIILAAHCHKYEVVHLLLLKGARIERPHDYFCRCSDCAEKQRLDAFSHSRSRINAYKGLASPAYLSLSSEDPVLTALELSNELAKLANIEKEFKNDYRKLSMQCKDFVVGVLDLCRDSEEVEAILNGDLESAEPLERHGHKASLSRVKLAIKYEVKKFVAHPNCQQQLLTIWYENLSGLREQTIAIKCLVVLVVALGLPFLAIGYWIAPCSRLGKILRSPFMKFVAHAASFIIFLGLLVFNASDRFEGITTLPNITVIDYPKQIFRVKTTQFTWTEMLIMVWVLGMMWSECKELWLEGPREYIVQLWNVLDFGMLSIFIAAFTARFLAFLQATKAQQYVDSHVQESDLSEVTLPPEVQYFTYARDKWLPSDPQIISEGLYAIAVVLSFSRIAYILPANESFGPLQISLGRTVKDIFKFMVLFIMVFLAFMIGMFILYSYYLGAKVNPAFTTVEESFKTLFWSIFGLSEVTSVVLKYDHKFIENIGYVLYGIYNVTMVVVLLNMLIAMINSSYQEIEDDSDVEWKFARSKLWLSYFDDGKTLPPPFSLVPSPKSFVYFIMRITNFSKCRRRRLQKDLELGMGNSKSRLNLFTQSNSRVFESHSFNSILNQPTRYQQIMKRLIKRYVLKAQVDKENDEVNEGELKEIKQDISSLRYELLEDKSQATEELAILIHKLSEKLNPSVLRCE

[11] = Toxicity in NSG/ICR mouse assessed as survival at 200 mg/kg, ip administered once daily for 5 days; type: organism-based; conditions: NSG/ICR, in vivo, dose 200 mg/kg/day, time 5 day; how it was run: as §1

Chain of ORAI1/STIM1 (Q96D31 whole entry): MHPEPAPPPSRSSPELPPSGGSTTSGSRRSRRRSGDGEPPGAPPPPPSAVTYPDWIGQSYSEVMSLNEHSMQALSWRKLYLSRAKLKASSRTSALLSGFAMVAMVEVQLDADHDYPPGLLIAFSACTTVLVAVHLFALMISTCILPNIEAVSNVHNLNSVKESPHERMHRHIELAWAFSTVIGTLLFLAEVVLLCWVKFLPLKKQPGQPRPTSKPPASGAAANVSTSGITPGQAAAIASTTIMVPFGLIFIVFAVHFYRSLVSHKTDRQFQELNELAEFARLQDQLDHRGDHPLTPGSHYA
Chain of ORAI1/STIM1 (Q13586 whole entry): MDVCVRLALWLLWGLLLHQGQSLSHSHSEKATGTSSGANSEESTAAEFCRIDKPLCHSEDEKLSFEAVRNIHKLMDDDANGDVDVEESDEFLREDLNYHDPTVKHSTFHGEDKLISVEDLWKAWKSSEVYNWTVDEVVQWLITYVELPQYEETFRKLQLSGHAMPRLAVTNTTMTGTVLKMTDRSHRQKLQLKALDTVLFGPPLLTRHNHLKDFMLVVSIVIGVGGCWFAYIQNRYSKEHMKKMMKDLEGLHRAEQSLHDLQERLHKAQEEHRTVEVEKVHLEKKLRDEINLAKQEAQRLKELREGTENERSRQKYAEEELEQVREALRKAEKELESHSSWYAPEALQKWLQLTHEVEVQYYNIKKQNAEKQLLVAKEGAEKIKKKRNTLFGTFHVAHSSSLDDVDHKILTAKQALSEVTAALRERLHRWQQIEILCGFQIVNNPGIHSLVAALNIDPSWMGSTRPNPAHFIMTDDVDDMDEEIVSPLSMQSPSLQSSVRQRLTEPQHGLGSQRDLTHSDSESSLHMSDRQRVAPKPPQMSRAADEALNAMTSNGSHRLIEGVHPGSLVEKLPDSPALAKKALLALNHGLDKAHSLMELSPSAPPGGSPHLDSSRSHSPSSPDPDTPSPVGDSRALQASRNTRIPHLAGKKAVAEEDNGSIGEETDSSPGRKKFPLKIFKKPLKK

SMILES: CCNS(=O)(=O)c1cnn(-c2ccc(-n3ccc(Cl)c(Cl)c3=O)cc2)c1C(F)(F)F
inhibition [1]: inactive

SMILES: CCNC(=O)c1cnn(-c2ccc(NC(=O)C(Cl)=C(Cl)Cl)cc2)c1C(F)(F)F
mortality at 48 h [2]: 100%

SMILES: CCOC(=O)c1cnn(-c2ccc(NC(=O)C(Cl)=C(Cl)Cl)cc2)c1C(F)(F)F
inhibition [1]: 91% | IC50 [3]: 530 nM | IC50 [4]: 470 nM | inhibition [5]: Active | inhibition (INH) (ORAI1/STIM1): Active | half-life [6]: < 15 min | half-life [7]: < 15 min | half-life [8]: < 15 min | Activity [9]: 15% | Activity (Hippocampal neurone): Active | IC50 [10]: 700 nM | survival at 120 h [11]: 80%

SMILES: CCNC(=O)c1cnn(-c2ccc(-n3ccc(Cl)c(F)c3=O)cc2)c1C(F)(F)F
inhibition [1]: inactive

SMILES: CCNC(=O)c1cnn(-c2ccc(-n3ccc(Cl)cc3=O)cc2)c1C(F)(F)F
inhibition [1]: 84%

Other lines, results leading:

inhibition [1]: inactive
SMILES: CCOC(=O)c1cnn(-c2ccc(-n3cc(Cl)cc(Cl)c3=O)cc2)c1C(F)(F)F

inhibition [1]: inactive
SMILES: CCOC(=O)c1cnn(-c2ccc(-n3ccccc3=O)cc2)c1C(F)(F)F

inhibition [1]: 71%
SMILES: CCOC(=O)c1cnn(-c2ccc(-n3ccc(Cl)cc3=O)cc2)c1C(F)(F)F

inhibition [1]: inactive
SMILES: CCOC(=O)c1cnn(-c2ccc(-n3cc(Cl)ccc3=O)cc2)c1C(F)(F)F
